Measurements from ChEMBL document CHEMBL1139309, “Novel fluorinated pseudopeptides as proteasome inhibitors” (Bioorg Med Chem Lett, 2009).
Activity calls are given as the source filed them. The calls are words filed in the database; no cut-off is given here.

Experiments:
[1] = target: Cathepsin B (Homo sapiens) (UniProt P07858); experiment: Inhibition of CTSB
How it was run: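 Cathepsin B was assayed at 37 °C using Z-RR-AMC substrate in 352 mM KH2PO4 (pH 6), 48 mM NaHPO4, 1 mM EDTA and 1 mM DTT.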

[2] = (§1) Inhibition of chymotrypsin-like activity of rabbit 20S proteasome; design: species or system Oryctolagus cuniculus
How it was run: (§2)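 Rabbit 20S proteasome was run at 37 °C, pH 7.5, for 45 min, with and without compound (0.1–200 µM). Fluorogenic substrates were Suc-LLVY-AMC for chymotrypsin-like activity and Z-LLE-βNA for post-acid activity. Buffer was 20 mM Tris, 1 mM DTT, 10% glycerol and 0.02% (w/v) SDS. IC50 or % inhibition at 100 µM is the mean of three experiments.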

[3] = (§3) Inhibition of post-acid activity of rabbit 20S proteasome; design: species or system Oryctolagus cuniculus; how it was run: as §2
[4] = target: T1, Calpain-1 catalytic subunit (Homo sapiens) (UniProt P07384); experiment: Inhibition of calpain 1
T1 sequence (whole entry): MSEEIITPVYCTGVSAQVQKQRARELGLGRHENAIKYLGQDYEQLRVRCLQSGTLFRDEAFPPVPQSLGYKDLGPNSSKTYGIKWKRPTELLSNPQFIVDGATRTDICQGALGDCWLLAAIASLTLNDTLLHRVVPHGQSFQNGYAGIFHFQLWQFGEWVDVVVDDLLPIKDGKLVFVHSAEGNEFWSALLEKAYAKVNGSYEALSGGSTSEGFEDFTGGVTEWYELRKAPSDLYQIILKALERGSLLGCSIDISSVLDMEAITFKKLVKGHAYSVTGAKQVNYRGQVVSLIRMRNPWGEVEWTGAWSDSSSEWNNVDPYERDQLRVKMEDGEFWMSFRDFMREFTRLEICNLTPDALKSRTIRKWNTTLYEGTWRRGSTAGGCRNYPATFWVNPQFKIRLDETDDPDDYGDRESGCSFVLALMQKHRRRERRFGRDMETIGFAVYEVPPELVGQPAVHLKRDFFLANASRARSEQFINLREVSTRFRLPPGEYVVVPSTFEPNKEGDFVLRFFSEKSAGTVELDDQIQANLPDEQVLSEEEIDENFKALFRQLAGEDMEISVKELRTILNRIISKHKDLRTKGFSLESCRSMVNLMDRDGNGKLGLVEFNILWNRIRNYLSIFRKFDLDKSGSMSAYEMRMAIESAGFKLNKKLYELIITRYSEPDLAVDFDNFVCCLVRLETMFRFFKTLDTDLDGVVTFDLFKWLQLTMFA
How it was run: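 Purified calpain I was assayed at 37 °C with Suc-LLVY-AMC substrate in 50 mM Tris–HCl (pH 7.2), 10 mM DTT and 2 mM CaCl2.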

[5] = (§4) Inhibition of trypsin-like activity of rabbit 20S proteasome; design: species or system Oryctolagus cuniculus
How it was run: (§5)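 Trypsin-like activity of rabbit 20S proteasome was followed by Boc-LRR-AMC hydrolysis over 45 min at 37 °C, with and without compound (0.1–200 µM). Buffer was pH 7.5 20 mM Tris, 1 mM DTT and 10% glycerol, with no SDS. Values are IC50 or % inhibition at 100 µM, as means of three experiments.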

[6] = test system: HeLa; experiment: Inhibition of chymotrypsin-like activity of 20S proteasome in human HeLa cells at 50 uM after 1.5 hrs by chemiluminescent assay
[7] = organism: Oryctolagus cuniculus; experiment: as §1; how it was run: as §2
[8] = organism: Oryctolagus cuniculus; experiment: as §4; how it was run: as §5
[9] = organism: Oryctolagus cuniculus; experiment: Inhibition of trypsin-like activity of rabbit 20S proteasome at 100 uM; how it was run: as §5
[10] = organism: Oryctolagus cuniculus; experiment: as §3; how it was run: as §2

Compound	Activity [1]	IC50 [2]	IC50 [3]	Activity [4]	IC50 [5]	Activity [7]	Activity [8]	inhibition [9]	Activity [10]	inhibition [6]
COC(=O)[C@H](Cc1ccccc1)NC(=O)CC(NNC(=O)[C@H](CCCCN)NC(=O)Cc1cccc(Oc2ccccc2)c1)C(F)(F)F (mixture of isomers)	inactive	1.6 µM	2.7 µM	inactive	8.4 µM					20%
COC(=O)[C@H](Cc1ccccc1)NC(=O)CC(NNC(=O)[C@H](CCCCN)NC(=O)OC(C)(C)C)C(F)(F)F (mixture of isomers)	inactive	32 µM	6 µM	inactive				30%		
COC(=O)[C@H](Cc1ccccc1)NC(=O)CC(NNC(=O)[C@H](Cc1ccc(OC)c(OC)c1)NC(=O)Cc1cccc(Oc2ccccc2)c1)C(F)(F)F (mixture of isomers)		85 µM	72 µM							
COC(=O)[C@H](Cc1ccccc1)NC(=O)CC(NNC(=O)[C@H](CCCCNC(=O)OCc1ccccc1)NC(=O)OC(C)(C)C)C(F)(F)F (mixture of isomers)						inactive			inactive	

More lines, main results first:

Activity [1]	IC50 [2]	IC50 [3]	Activity [4]	IC50 [5]	Activity [7]	Activity [8]	inhibition [9]	Activity [10]	Compound	inhibition [6]
		200 µM			inactive	inactive			COC(=O)[C@H](Cc1ccccc1)NC(=O)CC(NNC(=O)[C@H](CCCCNC(=O)OCc1ccccc1)NC(=O)Cc1cccc(Oc2ccccc2)c1)C(F)(F)F (mixture of isomers)	
						inactive		inactive	COC(=O)[C@H](Cc1ccccc1)NC(=O)CC(NNC(=O)Cc1cccc(Oc2ccccc2)c1)C(F)(F)F (mixture of isomers)	
inactive	5.9 µM		inactive	4.4 µM				inactive	COC(=O)[C@H](Cc1ccccc1)NC(=O)CC(NNC(=O)[C@@H](N)CCCCNC(=O)OCc1ccccc1)C(F)(F)F (mixture of isomers)	
